Data on 19 molecules can be found in ChEMBL document CHEMBL3286279, “The synthesis and biological evaluation of new DNA-directed alkylating agents, phenyl N-mustard-4-anilinoquinoline conjugates containing a urea linker” (Eur J Med Chem, 2014).

Experiment [1] concerns CCRF-CEM. Put plainly: Cytotoxicity against human CCRF-CEM cells after 72 hrs by AlamarBlue assay. The class given is functional, cell-based. A digest of the protocol:
(§1)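 Growth inhibition read by alamarBlue. After reagent addition, plates were held 6 h at 37 °C and absorbance read at 570 and 600 nm. IC50 was derived from dose-response curves over 6 or 7 drug concentrations by the median-effect method. Values are mean and STDEV of three to six independent experiments.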

The subject of experiment [2] is CCRF-CEM. Put plainly: Cytotoxicity against human vinblastine-resistant CCRF-CEM cells after 72 hrs by AlamarBlue assay. The format is functional, cell-based. The gist of the method: as §1
For another experiment, the system named is PC-3. Put plainly: Cytotoxicity against human PC3 cells after 72 hrs by AlamarBlue assay. The class given is functional, cell-based. The note with it: PC-3, 72 h. The gist of the method:
as §1

The nature of experiment [3]: Cytotoxicity against human H460 cells after 72 hrs by AlamarBlue assay. The class given is functional, cell-based. The following applies: NCI-H460, 72 h. A digest of the protocol:
as §1

Experiment [4] can be described thus: Cytotoxicity against human H1299 cells after 72 hrs by AlamarBlue assay. The format is functional, cell-based. The note with it: NCI-H1299, 72 h. The gist of the method:
as §1

The next experiment concerns HCT-116. Put plainly: Cytotoxicity against human HCT116 cells after 72 hrs by AlamarBlue assay. The following applies: HCT-116, 72 h. The class given is functional, cell-based. A digest of the protocol: as §1
Experiment [5] has as its system CCRF-CEM. Put plainly: Ratio of IC50 for human vinblastine-resistant CCRF-CEM cells to IC50 for human CCRF-CEM cells. The format is functional. The gist of the method:
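Ratio of alamarBlue IC50 values, determined in the CCRF-CEM/VBL vinblastine-resistant subline and in the parental CCRF-CEM line.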

The nature of experiment [6]: Induction of DNA cross-linking activity in pEGFP-N1 DNA (unknown origin) at 20 uM after 2 hrs by alkaline agarose gel shift assay. A digest of the protocol: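 pEGFP-N1 plasmid DNA incubated with compound at 1, 10 or 20 µM in binding buffer (30 mM NaCl/10 mM sodium phosphate pH 7.4, 10 mM EDTA) for 2 h at 37 °C. DNA then linearized with BamHI for 6 h, ethanol-precipitated and run on alkaline agarose gel. Cross-linked double-stranded DNA was scored against single-stranded DNA. Melphalan (1 and 10 µM) was the positive control.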

Each structure is given as a SMILES string. Active and inactive are the calls of the source. The calls are words filed in the database; no cut-off is given here.

With `Cc1cc(Nc2cccc(C(F)(F)F)c2)c2cc(NC(=O)Nc3ccc(N(CCCl)CCCl)cc3)ccc2n1`, the IC50 in the experiment on CCRF-CEM [1] came to 590 nM; in the experiment with CCRF-CEM [2] it was 5960 nM; in the experiment with PC-3, 1420 nM; in experiment [3] it was 850 nM; in experiment [4], 1480 nM; in the experiment with HCT-116, 620 nM. Also, the “Ratio IC50” value with CCRF-CEM [5] is 10.1.

Turning to `COc1cccc(Nc2cc(-c3ccccc3)nc3ccc(NC(=O)Nc4ccc(N(CCCl)CCCl)cc4)cc23)c1`, the IC50 with CCRF-CEM [1] is 790 nM; in the experiment on CCRF-CEM [2], 2710 nM; in the experiment with PC-3, 2210 nM; in experiment [3], 1890 nM; in experiment [4] it was 2130 nM; in the experiment on HCT-116, 1350 nM. In the experiment with CCRF-CEM [5], the “Ratio IC50” value is recorded as 3.43.

As to `Cc1cccc(Nc2cc(C)nc3ccc(NC(=O)Nc4ccc(N(CCCl)CCCl)cc4)cc23)c1`, the half-inhibitory concentration (IC50) worked out at 390 nM in the experiment on CCRF-CEM [1]; 5850 nM in the experiment on CCRF-CEM [2]; 1290 nM in the experiment on PC-3; 920 nM in experiment [3]; 1050 nM in experiment [4]; 490 nM with HCT-116. In the experiment with CCRF-CEM [5], the “Ratio IC50” value amounted to 15. Besides, the outcome in experiment [6] was Active.

For the molecule `Cc1cc(Nc2ccc(Br)cc2)c2cc(NC(=O)Nc3ccc(N(CCCl)CCCl)cc3)ccc2n1`, the IC50 is 520 nM with CCRF-CEM [1]; 9530 nM in the experiment with CCRF-CEM [2]; 1750 nM in the experiment on PC-3; 910 nM in experiment [3]; 1350 nM in experiment [4]; 800 nM with HCT-116. In addition, in the experiment on CCRF-CEM [5], the “Ratio IC50” value is recorded as 18.33.

Consider `Cc1cc(Nc2ccc(F)cc2)c2cc(NC(=O)Nc3ccc(N(CCCl)CCCl)cc3)ccc2n1`, for which the IC50 stood at 420 nM in the experiment on CCRF-CEM [1]; 11000 nM with CCRF-CEM [2]; 7160 nM in the experiment with PC-3; 1010 nM in experiment [3]; 2370 nM in experiment [4]; 1060 nM with HCT-116. Also, the “Ratio IC50” value in the experiment on CCRF-CEM [5] stood at 26.19.

For the molecule `COc1cc(Nc2cc(C)nc3ccc(NC(=O)Nc4ccc(N(CCCl)CCCl)cc4)cc23)cc(OC)c1OC`, the IC50 in the experiment with CCRF-CEM [1] is 800 nM; with CCRF-CEM [2], more than 100000 nM; with PC-3, 3460 nM; in experiment [3] it was 3740 nM; in experiment [4], 2540 nM; in the experiment with HCT-116 it was 1810 nM. In the experiment on CCRF-CEM [5], the “Ratio IC50” value is more than 125.

Turning to `Cc1cccc(Nc2cc(-c3ccccc3)nc3ccc(NC(=O)Nc4ccc(N(CCCl)CCCl)cc4)cc23)c1`, the IC50 amounted to 1840 nM with CCRF-CEM [1]; 4150 nM in the experiment with CCRF-CEM [2]; 1230 nM with PC-3; 2090 nM in experiment [3]; 1420 nM in experiment [4]; 1800 nM with HCT-116. In the experiment on CCRF-CEM [5], the “Ratio IC50” value is reported as 2.25.

As to `Cc1cc(Nc2ccccc2)c2cc(NC(=O)Nc3ccc(N(CCCl)CCCl)cc3)ccc2n1`, the 50% inhibitory concentration (IC50) in the experiment on CCRF-CEM [1] is 440 nM; in the experiment on CCRF-CEM [2], 11500 nM; in the experiment on PC-3, 1490 nM; in experiment [3], 1370 nM; in experiment [4] it was 1730 nM; in the experiment on HCT-116, 830 nM. In addition, in the experiment with CCRF-CEM [5], the “Ratio IC50” value is reported as 26.15.

Regarding `CC[C@]1(O)C[C@@H]2CN(CCc3c([nH]c4ccccc34)[C@@](C(=O)OC)(c3cc4c(cc3OC)N(C)[C@H]3[C@@](O)(C(=O)OC)[C@H](OC(C)=O)[C@]5(CC)C=CCN6CC[C@]43[C@@H]65)C2)C1` [VINBLASTINE], the IC50 in the experiment with CCRF-CEM [1] is 2.9 nM; in the experiment on CCRF-CEM [2] it was 870 nM. In the experiment on CCRF-CEM [5], the “Ratio IC50” value came to 300.

`Cc1cc(Nc2ccc(F)c(Br)c2)c2cc(NC(=O)Nc3ccc(N(CCCl)CCCl)cc3)ccc2n1`: the IC50 in the experiment on CCRF-CEM [1] came to 400 nM; in the experiment with CCRF-CEM [2] it was 10200 nM; with PC-3, 1320 nM; in experiment [3] it was 820 nM; in experiment [4], 1280 nM; in the experiment on HCT-116, 630 nM. The “Ratio IC50” value in the experiment with CCRF-CEM [5] is on record as 25.45.

Regarding `Cc1cc(Nc2cccc(Cl)c2)c2cc(NC(=O)Nc3ccc(N(CCCl)CCCl)cc3)ccc2n1`, the half-maximal inhibitory concentration (IC50) was 590 nM in the experiment on CCRF-CEM [1]; 7560 nM in the experiment on CCRF-CEM [2]; 1270 nM with PC-3; 1030 nM in experiment [3]; 880 nM in experiment [4]; 560 nM in the experiment with HCT-116. Also, the “Ratio IC50” value in the experiment on CCRF-CEM [5] stood at 12.81.

Regarding `Cc1cc(Nc2ccc(F)c(Cl)c2)c2cc(NC(=O)Nc3ccc(N(CCCl)CCCl)cc3)ccc2n1`, the IC50 with CCRF-CEM [1] amounted to 540 nM; in the experiment on CCRF-CEM [2], 9830 nM; in the experiment on PC-3, 1780 nM; in experiment [3] it was 1400 nM; in experiment [4], 1070 nM; with HCT-116 it was 830 nM. In addition, the “Ratio IC50” value in the experiment on CCRF-CEM [5] is recorded as 18.2.

On to `O=C(Nc1ccc(N(CCCl)CCCl)cc1)Nc1ccc2nc(-c3ccccc3)cc(Nc3ccc(F)c(Cl)c3)c2c1`, for which the 50% inhibitory concentration (IC50) with CCRF-CEM [1] is 2720 nM; with CCRF-CEM [2], 7070 nM; with PC-3 it was 8860 nM; in experiment [3], 7810 nM; in experiment [4], 5390 nM; in the experiment with HCT-116, 3580 nM. In addition, the “Ratio IC50” value in the experiment on CCRF-CEM [5] is reported as 2.59.

As for `C#Cc1cccc(Nc2cc(C)nc3ccc(NC(=O)Nc4ccc(N(CCCl)CCCl)cc4)cc23)c1`, the IC50 came out at 470 nM in the experiment with CCRF-CEM [1]; 4490 nM in the experiment on CCRF-CEM [2]; 1170 nM in the experiment with PC-3; 700 nM in experiment [3]; 1130 nM in experiment [4]; 590 nM in the experiment on HCT-116. Further, the “Ratio IC50” value in the experiment on CCRF-CEM [5] was found to be 9.55.

As to `Cc1cc(Nc2cccc(F)c2)c2cc(NC(=O)Nc3ccc(N(CCCl)CCCl)cc3)ccc2n1`, the IC50 in the experiment with CCRF-CEM [1] was 700 nM; with CCRF-CEM [2], 9580 nM; with PC-3 it was 1490 nM; in experiment [3] it was 860 nM; in experiment [4], 1090 nM; in the experiment on HCT-116, 740 nM. Further, the “Ratio IC50” value in the experiment on CCRF-CEM [5] is 13.68.

Regarding `O=C(Nc1ccc(N(CCCl)CCCl)cc1)Nc1ccc2nc(-c3ccccc3)cc(Nc3cccc(Cl)c3)c2c1`, the half-maximal inhibitory concentration (IC50) turned out to be 2070 nM with CCRF-CEM [1]; 4550 nM in the experiment with CCRF-CEM [2]; 2130 nM in the experiment with PC-3; 2260 nM in experiment [3]; 2350 nM in experiment [4]; 3690 nM in the experiment on HCT-116. Further, the “Ratio IC50” value in the experiment with CCRF-CEM [5] is reported as 2.19.

Consider `CNc1cc(C)nc2ccc(NC(=O)Nc3ccc(N(CCCl)CCCl)cc3)cc12`, for which the IC50 in the experiment on CCRF-CEM [1] is 390 nM; in the experiment on CCRF-CEM [2] it was more than 100000 nM; in the experiment with PC-3, 2510 nM; in experiment [3], 9370 nM; in experiment [4], 5400 nM; in the experiment with HCT-116 it was 1280 nM. For the same molecule, the “Ratio IC50” value with CCRF-CEM [5] was more than 256.

As to `Cc1cc(Nc2ccc(Cl)cc2)c2cc(NC(=O)Nc3ccc(N(CCCl)CCCl)cc3)ccc2n1`, the IC50 stood at 730 nM in the experiment on CCRF-CEM [1]; 8180 nM with CCRF-CEM [2]; 1360 nM in the experiment with PC-3; 840 nM in experiment [3]; 1310 nM in experiment [4]; 770 nM in the experiment on HCT-116. The “Ratio IC50” value with CCRF-CEM [5] worked out at 11.21.

For `COc1cccc(Nc2cc(C)nc3ccc(NC(=O)Nc4ccc(N(CCCl)CCCl)cc4)cc23)c1`, the IC50 is 280 nM in the experiment on CCRF-CEM [1]; 4220 nM in the experiment with CCRF-CEM [2]; 2380 nM in the experiment on PC-3; 1830 nM in experiment [3]; 1320 nM in experiment [4]; 620 nM with HCT-116. Moreover, the “Ratio IC50” value in the experiment with CCRF-CEM [5] is recorded as 15.07. Further, the result in experiment [6] was Active.
